# Measurements from different studies.
# Protocols differ between the studies behind these lines.
# Target: Fibroblast growth factor receptor 1 (FGFR1, Homo sapiens, UniProt P11362)
Structure (SMILES),test,setting,remaining binding [%]
O=C(O)[C@H]1[C@H](Cn2nnc3ccccc3c2=O)CC[C@@H]1C(=O)c1ccc(OCCC2CCOCC2)cc1,"cell-free assay, competition with immobilised ligand",1 µM,98
F[C@@H]1CCN(c2nccc(-c3cnn4ncccc34)n2)C1,binding,1 µM,87
Cc1cnc(Nc2ccc(C(=O)N3CCC(N4CCCC4)CC3)cc2)nc1-c1cc2ccccc2s1,"binding, competition with immobilised ligand",1 µM,10
COc1ccnn2ncc(-c3ccnc(N(C)C)n3)c12,binding,1 µM,86
CNC(=O)[C@@H]1CC[C@@H](n2c(-c3ccc4cnccc4c3)nc3ccc(C(=O)NCc4cccc(C(N)=O)c4)cc32)C1,"binding, competition with immobilised ligand",1 µM,90
CCN1CCN(Cc2ccc(C(=O)Nc3ccc(C)c(Oc4ccc5c(c4)CC(=O)N5)c3)cc2C(F)(F)F)CC1,"binding, competition with immobilised ligand",1 µM,78
CO[C@H]1CC[C@H](CNc2ccc(S(=O)(=O)NC(=O)c3ccc(N4CCN(CC5=C(c6ccc(Cl)cc6)CC(C)(C)CC5)CC4)cc3Oc3cnc4[nH]ccc4c3)cc2[N+](=O)[O-])CC1,"cell-free assay, competition with immobilised ligand",1 µM,68
Nc1ncc2c(n1)-c1c([nH]c3ccc(C#CC4CC4)cc13)CCCC2,"binding, competition with immobilised ligand",1 µM,79
O=C(NCCCN1CCOCC1)c1ccc(Nc2nccc(-c3cc4ccccc4s3)n2)cc1,"binding, competition with immobilised ligand",1 µM,88
CN(C)c1nccc(-c2cnn3ncccc23)n1,binding,1 µM,100
O=C(Nc1c[nH]nc1C(=O)NC1CCNCC1)c1cc(F)cc(F)c1,"binding, competition with immobilised ligand",1 µM,100
CN(C)c1ncnc(-c2ccc3nc(Nc4cc(CN5CCN(C(=O)CC(F)(F)F)CC5)ccn4)[nH]c3c2)c1Cl,"cell-free assay, competition with immobilised ligand",1 µM,100
O=C(NCCCN1CCOCC1)c1ccc(Nc2ncc(Cl)c(-c3ccc(Cl)s3)n2)cc1,"binding, competition with immobilised ligand",1 µM,27
COc1cnc(Nc2cccc(S(N)(=O)=O)c2)nc1N1CCN(c2ccccc2)CC1,"binding, competition with immobilised ligand",1 µM,100
C=CC(=O)N1CCC(C(=O)NCC(=O)N2CCN(c3nc(-c4cnc(N)nc4C(F)F)nc(N4CCOCC4)n3)CC2)CC1,"binding, competition with immobilised ligand",1 µM,100
N[C@H]1CCN(c2nccc(-c3cnn4ncccc34)n2)C1,binding,1 µM,100
O=C1CCc2cc(Nc3cc(OC4CCOCC4)c([N+](=O)[O-])cc3Cl)ccc2N1,"cell-free assay, competition with immobilised ligand",1 µM,93
C[C@H]1CCN(c2nccc(-c3cnn4ncccc34)n2)C1,binding,1 µM,100
C[C@@H]1CN(c2cc(-c3nn(C)c4ccc(OC5(C)CC5)cc34)ncn2)C[C@H](C)O1,"cell-free assay, competition with immobilised ligand",1 µM,100
C[C@@H](c1ccc(-n2cnc3c(N)ncnc32)cc1)N1CCc2nn(C)c(Cc3ccccc3)c2C1=O,"binding, competition with immobilised ligand",0.1 µM,94
Cc1nc(C2CCN(C(=O)c3ccc(OC(F)(F)F)cc3N)CC2)c2ncc(N3CCN(C)CC3)cc2n1,"cell-free assay, competition with immobilised ligand",1 µM,100
CN(CCCC(F)(F)F)c1nccc(-c2cnn3ncccc23)n1,binding,1 µM,46
